ChEMBL document CHEMBL1250535, “Synthesis, anti-fungal and 1,3-β-D-glucan synthase inhibitory activities of caffeic and quinic acid derivatives” (Bioorg Med Chem, 2010)
pIC50: −log10 of the molar value. ≈ marks a conversion by molar mass, not a printed value. Starred links: 1 amine or outer side, 2 acyl side, 3 side chain; linkers in the order of their positions; H or OH if unused. Positions of bridges follow the written chain, without caps; N, C: chain ends. Non-standard residues stand in square brackets, D forms with d. Residues, ends and D or L forms follow the SMILES beside them. *: point of attachment. Orn(4R-OH,5R-OH) = O=C([C@H](C[C@@H](O)[C@@H](O)N[*:3])N[*:1])[*:2]; hTyr(3S-OH,4S-OH) = N[C@H](C(=O)O)[C@H](O)[C@@H](O)c1ccc(O)cc1; Pro(3S-OH,4S-Me) = C[C@H]1CN[C@H](C(=O)O)[C@H]1O; Palmitoyl = CCCCCCCCCCCCCCCC(=O)*; Hyp = O=C(O)[C@@H]1C[C@@H](O)CN1

How the values were obtained:
[1] = target: T1, Beta-1,3-glucan synthase (Candida albicans, UniProt O13383); assay: Inhibition of Candida albicans 1,3 beta-D-glucan synthase
T1 sequence (O13383 whole entry): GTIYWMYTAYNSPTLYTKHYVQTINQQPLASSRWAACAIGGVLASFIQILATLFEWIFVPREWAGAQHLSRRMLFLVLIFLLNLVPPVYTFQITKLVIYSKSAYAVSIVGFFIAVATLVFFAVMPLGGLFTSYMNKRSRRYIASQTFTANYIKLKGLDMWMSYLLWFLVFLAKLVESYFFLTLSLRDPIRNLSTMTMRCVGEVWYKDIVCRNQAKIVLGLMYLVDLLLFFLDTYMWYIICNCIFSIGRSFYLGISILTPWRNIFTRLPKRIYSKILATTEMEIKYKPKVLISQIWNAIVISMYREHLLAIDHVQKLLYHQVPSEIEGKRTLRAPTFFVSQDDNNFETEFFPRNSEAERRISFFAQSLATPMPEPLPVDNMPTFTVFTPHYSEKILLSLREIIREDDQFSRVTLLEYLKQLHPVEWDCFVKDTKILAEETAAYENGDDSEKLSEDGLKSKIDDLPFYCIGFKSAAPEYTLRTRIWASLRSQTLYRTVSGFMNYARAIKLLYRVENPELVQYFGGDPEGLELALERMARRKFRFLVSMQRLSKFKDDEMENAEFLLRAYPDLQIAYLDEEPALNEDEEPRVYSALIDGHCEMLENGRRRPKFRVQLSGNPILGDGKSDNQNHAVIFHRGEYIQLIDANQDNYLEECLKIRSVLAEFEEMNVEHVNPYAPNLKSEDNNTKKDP
Summary of the method: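 Membrane-bound enzyme prepared from Candida albicans. Reaction mix: 50 mM Tris–HCl pH 7.5, 0.5 mM EDTA, 25 mM KF, GTPγS, 0.75% BSA, 5.0 mM UDP-Glc, with and without test compound. Started by adding enzyme, run 20 min at 30 °C, stopped by heating 10 min at 96 °C. Glucan formed quantified by a 1,3-β-D-glucan-dependent enzyme cascade (BGSTAR kit).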

[2] = test system: Candida albicans; assay: Antifungal activity against Candida albicans by NCCLS method; type: functional
Summary of the method: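 Broth dilution per NCCLS against Candida albicans NBRC 1594.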

| Structure (SMILES) | pIC50 [1] | MIC [2] [µM] |
| --- | --- | --- |
| CCCCCCCCOc1ccc(NC(=O)C(CCCN)NC(=O)/C=C/c2ccc(O)c(O)c2)cc1 (centres undefined) | 4.66 | 4 (≈ 1.99 µg/mL) |
| CCCCCCCCOc1ccc(NC(=O)C(NC(=O)/C=C/c2ccc(O)c(O)c2)C(C)OC(C)(C)C)cc1 (centres undefined) | 4.43 | 15 (≈ 8.11 µg/mL) |
| CCCCCCCCOc1ccc(NC(=O)C(NC(=O)[C@]2(O)C[C@@H](O)[C@@H](O)[C@H](OC(=O)/C=C/c3ccc(O)c(O)c3)C2)C(C)O)cc1 (some centres undefined) | < 4.31 | 12 (≈ 7.9 µg/mL) |
| O=C(/C=C/c1ccc(O)c(O)c1)O[C@@H]1C[C@](O)(C(=O)O)C[C@@H](O)[C@H]1O [CHLOROGENIC ACID] | < 4.05 | > 181 |
| CCCCCCCCCCCCCCCC(=O)N[C@H]1C[C@@H](O)[C@@H](O)NC(=O)[C@@H]2[C@@H](O)[C@@H](C)CN2C(=O)[C@H]([C@@H](C)O)NC(=O)[C@H]([C@H](O)[C@@H](O)c2ccc(O)cc2)NC(=O)[C@@H]2C[C@@H](O)CN2C(=O)[C@H]([C@@H](C)O)NC1=O [ACULEACIN A] (Palmitoyl-[Orn(4R-OH,5R-OH)]T[Hyp][hTyr(3S-OH,4S-OH)]T[Pro(3S-OH,4S-Me)]; lactam 1-C) | 5.10 | 0.23 (≈ 0.238 µg/mL) |
| CCCCCCCCOc1ccc(NC(=O)[C@]2(O)C[C@@H](O)[C@@H](O)[C@H](OC(=O)/C=C/c3ccc(O)c(O)c3)C2)cc1 | 4.39 | 14 (≈ 7.81 µg/mL) |
| CCCCCCCCOc1ccc(NC(=O)C(NC(=O)/C=C/c2ccc(O)c(O)c2)C(C)O)cc1 (centres undefined) | < 4.18 | 8.3 (≈ 4.02 µg/mL) |
| CCCCCCCCOc1ccc(NC(=O)C(CC(=O)O)NC(=O)/C=C/c2ccc(O)c(O)c2)cc1 (centres undefined) | < 4.19 | 64 (≈ 31.9 µg/mL) |
| CCCCCCCCOc1ccc(NC(=O)C(CCCNC(=O)OC(C)(C)C)NC(=O)/C=C/c2ccc(O)c(O)c2)cc1 (centres undefined) | 4.28 | 27 (≈ 16.1 µg/mL) |
| CCCCCCCCOc1ccc(NC(=O)/C=C/c2ccc(O)c(O)c2)cc1 | < 4.08 | 84 (≈ 32.2 µg/mL) |
| CCCCCCCCOc1ccc(NC(=O)C(CC(=O)OC(C)(C)C)NC(=O)/C=C/c2ccc(O)c(O)c2)cc1 (centres undefined) | 4.24 | 29 (≈ 16.1 µg/mL) |

Now from value to compound:

| pIC50 [1] | MIC [2] [µM] | Structure (SMILES) |
| --- | --- | --- |
| < 4.20 | > 125 | CCCCCCCCOc1ccc(NC(=O)C(CC(=O)O)NC(=O)[C@]2(O)C[C@@H](O)[C@@H](O)[C@H](O)C2)cc1 (some centres undefined) |
| < 4.32 | 48 (≈ 32.3 µg/mL) | CCCCCCCCOc1ccc(NC(=O)C(CC(=O)O)NC(=O)[C@]2(O)C[C@@H](O)[C@@H](O)[C@H](OC(=O)/C=C/c3ccc(O)c(O)c3)C2)cc1 (some centres undefined) |
| < 4.09 | 81 (≈ 32 µg/mL) | CCCCCCCCOc1ccc(NC(=O)[C@]2(O)C[C@@H](O)[C@@H](O)[C@H](O)C2)cc1 |
| < 4.19 | > 129 | CCCCCCCCOc1ccc(NC(=O)C(NC(=O)[C@]2(O)C[C@@H](O)[C@@H](O)[C@H](O)C2)C(C)O)cc1 (some centres undefined) |
| 4.28 | 16 (≈ 8.15 µg/mL) | CCCCCCCCOc1ccc(NC(=O)C(CCCN)NC(=O)[C@]2(O)C[C@@H](O)[C@@H](O)[C@H](O)C2)cc1 (some centres undefined) |
| 4.82 | 6 (≈ 4.03 µg/mL) | CCCCCCCCOc1ccc(NC(=O)C(CCCN)NC(=O)[C@]2(O)C[C@@H](O)[C@@H](O)[C@H](OC(=O)/C=C/c3ccc(O)c(O)c3)C2)cc1 (some centres undefined) |
